According to ChEMBL document CHEMBL1909595, “Characterization of a novel and selective CB1 antagonist as a radioligand for receptor occupancy studies” (Bioorg Med Chem Lett, 2011):
One block for each compound: values may come before it.

Legend:
[1] = tested on: Plasma; assay: Free plasma concentration in Sprague-Dawley rat at 10 mg/kg, po measured 6 hrs post dose; format: ADME, organism-based; set-up: dose 10 mg/kg, route oral; conditions: in vivo
[2] = tested on: Rattus norvegicus; assay: Antiobesity activity in Sprague-Dawley rat assessed as reduction in food intake at 10 mg/kg, po measured after 20 hrs; format: functional; set-up: scale not given: the % may be the effect or the level left
Procedure, shortened: (§1)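 Male Sprague-Dawley rats, six per group, trained to bar-press for food pellets in operant chambers. Dosed p.o. in 10% DMAC/10% EtOH/10% Cremophor/70% water at 2 ml/kg. Two 20 h sessions starting at dark-cycle onset, 4 h apart. The first session was the baseline used to balance groups. Pellets counted at 1, 2, 4, 8, 12 and 20 h after lock-out. One-way ANOVA with Fisher PLSD.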

[3] = molecular target: T1, Cannabinoid receptor 1 (Rattus norvegicus, UniProt P20272); assay: Displacement of [3H]BMS-725519 from rat brain CB1 receptor after 45 mins by autoradiography
[4] = tested on: Plasma; assay: Free plasma concentration in Sprague-Dawley rat at 0.3 mg/kg, po measured 6 hrs post dose; format: ADME, organism-based; set-up: dose 0.3 mg/kg, route oral; conditions: in vivo
[5] = molecular target: T2, Cannabinoid receptor 1 (Homo sapiens, UniProt P21554); assay: Displacement of [3H]-SR-141716 from human CB1 receptor
[6] = tested on: Rattus norvegicus; assay: Antiobesity activity in Sprague-Dawley rat assessed as reduction in food intake at 0.03 mg/kg, po measured after 20 hrs; format: functional; set-up: scale not given: the % may be the effect or the level left; procedure, shortened: as §1
[7] = tested on: Plasma; assay: Free plasma concentration in Sprague-Dawley rat at 1 mg/kg, po measured 6 hrs post dose; format: ADME, organism-based; set-up: dose 1 mg/kg, route oral; conditions: in vivo
[8] = tested on: Rattus norvegicus; assay: Antiobesity activity in Sprague-Dawley rat assessed as reduction in food intake at 0.1 mg/kg, po measured after 20 hrs; format: functional; set-up: scale not given: the % may be the effect or the level left; procedure, shortened: as §1
[9] = tested on: Rattus norvegicus; assay: Ex vivo receptor occupancy of CB1 receptor in Sprague-Dawley rat at 0.3 mg/kg, po measured 6 hrs post dose; format: functional
Procedure, shortened: (§2)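 Male Sprague-Dawley rats were dosed p.o. (0.03–30 mg/kg, vehicle 10% DMAC/cremophor/ethanol, 2 ml/kg) 1 h before the dark cycle. Brains were taken 6 h post-dose, three per group, frozen and cut into 20 µm cryosections. Sections pre-incubated 30 s, then 6 min with 40 nM [3H]BMS-725519 in chilled HEPES buffer. Nonspecific binding by 5 µM unlabelled BMS-725519. Three 30 s washes. Cerebellar density measured by phosphor imaging (DLU/mm², background-subtracted); occupancy expressed relative to vehicle specific binding.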

[10] = tested on: Plasma; assay: Free plasma concentration in Sprague-Dawley rat at 3 mg/kg, po measured 6 hrs post dose; format: ADME, organism-based; set-up: dose 3 mg/kg, route oral; conditions: in vivo
[11] = tested on: Rattus norvegicus; assay: Antiobesity activity in Sprague-Dawley rat assessed as reduction in food intake at 0.3 mg/kg, po measured after 20 hrs; format: functional; set-up: scale not given: the % may be the effect or the level left; procedure, shortened: as §1
[12] = tested on: Rattus norvegicus; assay: Antiobesity activity in Sprague-Dawley rat assessed as reduction in food intake at 1 mg/kg, po measured after 20 hrs; format: functional; set-up: scale not given: the % may be the effect or the level left; procedure, shortened: as §1
[13] = tested on: Rattus norvegicus; assay: Ex vivo receptor occupancy of CB1 receptor in Sprague-Dawley rat at 0.03 mg/kg, po measured 6 hrs post dose; format: functional; procedure, shortened: as §2
[14] = tested on: Plasma; assay: Free plasma concentration in Sprague-Dawley rat at 30 mg/kg, po measured 6 hrs post dose; format: ADME, organism-based; set-up: dose 30 mg/kg, route oral; conditions: in vivo
[15] = tested on: Rattus norvegicus; assay: Antiobesity activity in Sprague-Dawley rat assessed as reduction in food intake at 30 mg/kg, po measured after 20 hrs; format: functional; set-up: scale not given: the % may be the effect or the level left; procedure, shortened: as §1
[16] = tested on: Rattus norvegicus; assay: Ex vivo receptor occupancy of CB1 receptor in Sprague-Dawley rat at 1 mg/kg, po measured 6 hrs post dose; format: functional; procedure, shortened: as §2
[17] = Protein binding in human; format: ADME
[18] = tested on: Rattus norvegicus; assay: Ex vivo receptor occupancy of CB1 receptor in Sprague-Dawley rat at 0.1 mg/kg, po measured 6 hrs post dose; format: functional; procedure, shortened: as §2
[19] = tested on: Plasma; assay: Free plasma concentration in Sprague-Dawley rat at 0.1 mg/kg, po measured 6 hrs post dose; format: ADME, organism-based; set-up: dose 0.1 mg/kg, route oral; conditions: in vivo
[20] = tested on: Plasma; assay: Free plasma concentration in Sprague-Dawley rat at 0.03 mg/kg, po measured 6 hrs post dose; format: ADME, organism-based; set-up: dose 0.03 mg/kg, route oral; conditions: in vivo
[21] = molecular target: T1, Cannabinoid receptor 1; assay: Displacement of [3H]-SR-141716 from rat CB1 receptor
[22] = tested on: Rattus norvegicus; assay: Ex vivo receptor occupancy of CB1 receptor in Sprague-Dawley rat at 10 mg/kg, po measured 6 hrs post dose; format: functional; procedure, shortened: as §2
[23] = tested on: Rattus norvegicus; assay: Ex vivo receptor occupancy of CB1 receptor in Sprague-Dawley rat at 30 mg/kg, po measured 6 hrs post dose; format: functional; procedure, shortened: as §2
[24] = tested on: Rattus norvegicus; assay: Ex vivo receptor occupancy of CB1 receptor in Sprague-Dawley rat at 3 mg/kg, po measured 6 hrs post dose; format: functional; procedure, shortened: as §2
[25] = tested on: Rattus norvegicus; assay: Antiobesity activity in Sprague-Dawley rat assessed as reduction in food intake at 3 mg/kg, po measured after 20 hrs; format: functional; set-up: scale not given: the % may be the effect or the level left; procedure, shortened: as §1
[26] = molecular target: Cannabinoid receptor 2 (Homo sapiens, UniProt P34972); assay: Displacement of [3H]-CP55940 from human CB2 receptor
[27] = tested on: Brain; assay: Drug uptake in brain of mouse expressing CB1 receptor at 10 uM; format: ADME, tissue-based; conditions: in vivo
[28] = tested on: Brain; assay: Drug uptake in brain of CB1 receptor knockout mouse at 10 uM; format: ADME, tissue-based; conditions: in vivo
[29] = molecular target: T2, Cannabinoid receptor 1; assay: Binding affinity to human CB1 receptor expressed in CHO cells after 90 mins by scintillation counting; format: cell-based
Procedure, shortened: (§3)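 Rat whole-brain or CHO (human CB1) membranes were homogenized in 10 mM HEPES/1 mM EGTA pH 7.4 with protease inhibitors, DTT and sucrose. Centrifuged at 1000 g, then the pellet was taken at 100,000 g and resuspended in 20 mM HEPES, 1 mM EGTA, 1 mM DTT, 1 mM MgCl2. Saturation with increasing [3H]BMS-725519; nonspecific binding by cold BMS-725519. 90 min at room temperature, GF/B filtration, scintillation counting. Kd and Bmax derived.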

[30] = molecular target: T1, Cannabinoid receptor 1; assay: Binding affinity to rat brain CB1 receptor after 90 mins by scintillation counting; procedure, shortened: as §3

T1 sequence (P20272 whole entry): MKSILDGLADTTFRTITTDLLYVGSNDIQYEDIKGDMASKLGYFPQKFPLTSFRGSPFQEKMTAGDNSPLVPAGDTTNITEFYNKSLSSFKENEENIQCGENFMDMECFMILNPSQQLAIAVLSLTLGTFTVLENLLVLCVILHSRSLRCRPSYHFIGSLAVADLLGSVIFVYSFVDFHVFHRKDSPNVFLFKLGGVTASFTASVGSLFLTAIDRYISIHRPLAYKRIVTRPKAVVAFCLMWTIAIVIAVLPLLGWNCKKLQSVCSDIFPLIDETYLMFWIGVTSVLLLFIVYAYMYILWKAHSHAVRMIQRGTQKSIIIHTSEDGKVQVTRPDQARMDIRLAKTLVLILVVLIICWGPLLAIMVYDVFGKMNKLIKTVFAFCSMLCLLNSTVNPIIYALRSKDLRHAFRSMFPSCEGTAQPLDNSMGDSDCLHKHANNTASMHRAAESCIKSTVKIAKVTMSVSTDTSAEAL
T2 sequence (P21554 whole entry): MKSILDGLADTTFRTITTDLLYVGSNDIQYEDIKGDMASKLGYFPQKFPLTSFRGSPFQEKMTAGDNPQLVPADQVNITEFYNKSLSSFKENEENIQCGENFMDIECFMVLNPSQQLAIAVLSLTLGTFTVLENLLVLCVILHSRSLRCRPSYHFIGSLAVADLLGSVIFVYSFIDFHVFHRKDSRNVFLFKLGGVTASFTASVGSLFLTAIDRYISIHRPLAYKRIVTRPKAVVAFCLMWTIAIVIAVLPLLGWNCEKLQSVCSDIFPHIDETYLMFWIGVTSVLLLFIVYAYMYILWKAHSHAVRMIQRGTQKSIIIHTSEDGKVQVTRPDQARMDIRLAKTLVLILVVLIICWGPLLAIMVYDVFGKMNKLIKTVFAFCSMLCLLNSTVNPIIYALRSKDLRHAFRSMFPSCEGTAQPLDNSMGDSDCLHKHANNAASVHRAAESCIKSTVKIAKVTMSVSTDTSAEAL
Sequence of Cannabinoid receptor 2 (P34972 whole entry): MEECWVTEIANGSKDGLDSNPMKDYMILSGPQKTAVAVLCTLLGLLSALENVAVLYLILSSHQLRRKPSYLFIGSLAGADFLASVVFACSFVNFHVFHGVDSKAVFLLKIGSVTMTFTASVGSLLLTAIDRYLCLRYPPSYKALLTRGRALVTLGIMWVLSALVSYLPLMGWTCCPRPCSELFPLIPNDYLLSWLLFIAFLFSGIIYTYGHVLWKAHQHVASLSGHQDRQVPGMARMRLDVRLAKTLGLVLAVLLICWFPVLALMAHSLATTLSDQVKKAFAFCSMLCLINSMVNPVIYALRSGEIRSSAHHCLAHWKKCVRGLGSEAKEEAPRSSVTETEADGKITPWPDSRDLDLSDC

Cp(f) [1]: 531 nM
IC50 [3]: 37 nM
Cp(f) [4]: 15.3 nM
Kd [5]: 4.6 nM
Cp(f) [7]: 49.4 nM
Cp(f) [10]: 112 nM
Cp(f) [14]: 1047 nM
fraction unbound [17]: 0.05
Cp(f) [19]: 5.4 nM
Cp(f) [20]: 1.5 nM
Kd [21]: 12.4 nM
Kd [26]: > 10 µM
Compound: O=c1n(Cc2ccc(C(F)(F)F)nc2)nc2c(-c3ccncc3)c(-c3ccc(Cl)cc3)cnn12
Activity [2]: 67.4%
Activity [6]: 0%
Activity [8]: 0%
Activity [9]: 20.6%
Activity [11]: 22.3%
Activity [12]: 23.7%
Activity [13]: 12.7%
Activity [15]: 72.5%
Activity [16]: 29.8%
Activity [18]: 14.3%
Activity [22]: 64.5%
Activity [23]: 74.1%
Activity [24]: 55.6%
Activity [25]: 41.5%

Drug uptake [27]: Active
Drug uptake [28]: Not Active
Kd [29]: 3.95 nM
Kd [30]: 29.1 nM
Compound: [3H]c1cc(-c2cnn3c(=O)n(Cc4ccc(C(F)(F)F)nc4[3H])nc3c2-c2ccncc2)ccc1Cl
